Sampled rows, rich in hits. Any-hit rate of the full collection: about 2.5%.
SENP1 inh: SENP1 (human) catalytic domain inhibition | inhibition, % at 10 µM | hit rate 0.21% among 360,000 | recombinant SENP1 catalytic domain, CyPet-SUMO1-YPet FRET cleavage | AID 624204 | Q9P0U3;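 active means inhibition at least 30% at 10 µM, raw YFP signal under a set limit, fluorescence ratio 0.5 to 1.5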;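 further: 0% = enzyme with DMSO and 100% = no enzyme wells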
Target sequence (Q9P0U3 419-644 limits assumed): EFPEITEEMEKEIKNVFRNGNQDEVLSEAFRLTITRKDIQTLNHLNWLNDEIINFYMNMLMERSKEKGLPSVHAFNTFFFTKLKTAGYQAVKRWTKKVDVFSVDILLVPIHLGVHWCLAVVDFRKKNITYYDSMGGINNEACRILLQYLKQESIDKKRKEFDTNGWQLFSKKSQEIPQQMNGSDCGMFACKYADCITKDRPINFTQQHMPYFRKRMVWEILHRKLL
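Test system: hSENP1 catalytic domain, recombinant; Amount: 20 pM final SENP1 enzyme; Medium: Tris pH 8 buffer plus EDTA, NaCl, BME, BSA, NP40, catalase; Schedule: 50 min enzyme reaction, room temperature, light-protected; Technique: FRET fluorescence in CFP and YFP emission channels; Controls: no-enzyme wells low, DMSO-plus-enzyme wells high control.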
SENP6 inh: blocks the human protease SENP6; Q9GZR1; Recombinant SENP6 catalytic domain, aminoluciferin luminescence; inhibition, % at 10 µM; hit rate 1.8% among 330,000; AID 2599;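 active means inhibition above about 50% at the single tested dose, limit read from the data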;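 further: plate controls were DMSO wells with enzyme for no effect and DMSO wells lacking enzyme for full effect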
SENP7 block: inhibitors of human SENP7 protease; Q9BQF6; recombinant SENP7, Z-RLRGG-aminoluciferin luminescence, 40 min; inhibition, % at 5 µM; hit rate 1.5% among 330,000;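 active means inhibition above about 50% at the single test dose, limit read from the data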;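 further: plate controls were DMSO with enzyme for no effect and no enzyme buffer wells for full effect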
SENP8 block-1: SENP8 (human) protease inhibition; inhibition, % at 20 µM; hit rate 0.64% among 360,000; recombinant SENP8, Nedd8 substrate fluorescence; in the data active means inhibition mostly above about 40%, no sharp cut-off; inactive means mostly below about 27%
Target sequence (Q96LD8 whole entry, looked up): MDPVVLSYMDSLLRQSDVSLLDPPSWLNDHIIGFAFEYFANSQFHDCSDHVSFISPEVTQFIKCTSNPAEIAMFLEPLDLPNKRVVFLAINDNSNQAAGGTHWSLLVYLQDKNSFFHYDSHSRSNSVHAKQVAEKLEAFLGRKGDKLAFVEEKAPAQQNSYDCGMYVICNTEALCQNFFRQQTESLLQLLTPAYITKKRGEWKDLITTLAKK
SENP8 block-2: SENP8 protease inhibition | Q96LD8 | AID 2540 | hit rate 1.2% among 330,000 | purified SENP8, Z-RLRGG-aminoluciferin cleavage, luminescence | inhibition, % at 10 µM; in the data active means inhibition above about 50%
SENP1 conf: SENP1 (human) inhibition, single concentration confirmation; shares compounds with SENP1 inh; recombinant SENP1, CyPet-SUMO1-YPet FRET cleavage; inhibition, % at 10 µM; hit rate 34% among 520; in the data active means inhibition mostly above about 35%, no sharp cut-off; inactive means mostly below about 32%;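 further: 0% = enzyme with DMSO and 100% = no enzyme control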
SENP1 kinetic: confirmation of human SENP1 SUMO protease inhibitors, kinetic; shares compounds with SENP1 inh; hit rate 26% among 520; inhibition, % at 10 µM; recombinant SENP1, CyPet-SUMO1-YPet FRET kinetic cleavage; in the data active means inhibition mostly above about 32%, no sharp cut-off; inactive means mostly below about 29%;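 further: 0% = DMSO with enzyme and 100% = no enzyme substrate only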
Starred values were filed as active, the others as inactive; . = no result given.

SMILES	SENP1 inh	SENP6 inh	SENP7 block	SENP8 block-1	SENP8 block-2	SENP1 conf	SENP1 kinetic
N#C/C(=C\c1ccc(/C=C(/C#N)c2nn(CCO)c(N)c2C#N)cc1)c1nn(CCO)c(N)c1C#N	38*	-11	-1	-93	5	33	27
O=[N+]([O-])c1ccc(C=NNc2ccc(S(=O)(=O)O)cc2)cc1	73*	.	.	26	.	29	16
CCOC(=O)/C(C#N)=C/c1cc2ccccc2nc1N1CCOCC1	67*	-1	0	7	5	35	20
O=C(c1cnn(C(=O)c2ccccc2)c1)c1ccccc1O	1	-11	5	-96	-9	.	.
CN(C)CCNc1ncnc2c1ncn2[C@H]1CN(CCc2ccccc2)C[C@@H](CO)O1	2	.	.	12	.	.	.
Cc1cccc(-c2c3c(=O)n(C)c(=O)n(C)c3c3cccnn23)c1	62*	19	-1	15	5	30*	28
O=C(O)c1ccc([N+](=O)[O-])cc1-c1cc([N+](=O)[O-])ccc1C(=O)O	1	.	.	23	.	.	.
Cc1cc(O)ccc1N1C(=O)c2cccc3cc([N+](=O)[O-])cc(c23)C1=O	36*	7	5	8	0	13	6
COc1cccc(NC2=Nc3cccc4cccc2c34)c1	81*	-19	-5	1	-18	55*	33*
CC(C)COc1ccc(C(=O)Nc2sc3c(c2C(=O)O)CC(C)(C)OC3)cc1	1	30	-1	-373	28	.	.
CC(C)c1c(C(=O)N/N=C/c2ccc3c(c2)OCO3)nnn1-c1nonc1N	0	4	3	-72	-9	.	.
Brc1cc(Br)c2nc3c(cc2c1)CCC3	33*	-17	-6	9	-3	3	7
Cc1c(NN=C(C#N)C#N)c(=O)n(-c2ccccc2)n1C	46*	-22	0	9	-2	14	18
CN(C)CCNc1ccc(CO)c2oc3ccc(O)cc3c(=O)c12	58*	.	.	6	.	65*	39*
Cc1nc2[nH]onc2c2nccc(=O)c12	52*	-20	-2	-27	-10	50*	48*
O=C1N=c2ccccc2=C1c1sc(NS(=O)(=O)c2ccccc2)nc1O	-5	31	10	17	-39	.	.
Cc1noc(C)c1C(=O)N(C)CC(=O)Nc1ccc(F)c(F)c1F	2	-5	-2	20	-1	.	.
Cc1ccccc1NC(=O)C(C)OC(=O)CCC(=O)c1ccccc1 (centres undefined)	3	.	.	9	.	.	.
COc1cc(CC(=O)OCC(=O)NCCc2ccc(S(N)(=O)=O)cc2)cc(OC)c1OC	1	-10	5	-16	1	.	.
CC(C)c1ccc(C(=O)CN2C(=O)NC3(CCc4ccccc43)C2=O)cc1 (centres undefined)	0	-11	-2	9	-7	.	.
O=C(COc1cc(Cl)c(Cl)cc1Cl)Nc1ccncc1	3	-3	-5	21	-3	.	.
COc1ccc(C(=O)NCc2ncccc2C)cc1OC1CCN(C(C)=O)CC1	1	-7	2	4	3	.	.
CNc1nc(-c2ccc([N+](=O)[O-])cc2)cs1	44*	1	10	38	-4	13	12
NC(=O)C1CCCN1S(=O)(=O)c1ccc2ccccc2c1 (centres undefined)	2	-14	8	10	-9	.	.
O=C1CCCC2=C1Sc1ccc(Cl)cc1N2	72*	-15	-3	28	-5	93*	50*
SMILES	SENP1 inh	SENP6 inh	SENP7 block	SENP8 block-1	SENP8 block-2	SENP1 conf	SENP1 kinetic
Clc1ccc(-n2nnc(-c3ncc[nH]3)n2)cc1Cl	-1	4	12	6	-5	.	.
Cc1ccc(-c2ccccc2C2=CC(=O)CC(C)(C)C2=O)cc1	3	.	.	18	.	.	.
COc1ccc(NC2=Nc3cccc4cccc2c34)cc1OC	70*	-6	-2	32	-5	29	12
CCCCc1nnc(NC(=O)CC(=O)Nc2ccccc2C(=O)O)s1	0	50	13	-16	22	.	.
COc1ccccc1C(=O)COC(=O)CCNS(=O)(=O)c1ccc(C)c(C)c1	-1	-9	-2	4	-4	.	.
Fc1ccccc1-c1cc2ncccc2cn1	-1	39	39	7	27	.	.

Screening data from PubChem BioAssay.
